Activity calls are given as the source filed them. The calls are words filed in the database; no cut-off is given here.
Assays:
[1] = molecular target: T1, NAD-dependent protein deacylase sirtuin-6 (Homo sapiens, UniProt Q8N6T7); assay: Binding affinity to N-terminal his-tagged human SIRT6 expressed in Escherichia coli M15 [pREP4] by SPR assay
[2] = Tmax in Sprague-Dawley rat at 10 mg/kg, po after 0.083 to 24 hrs by LC-MS/MS analysis; format: ADME, organism-based; details: in vivo
Procedure, shortened: (§1)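 Male Sprague-Dawley rats, 6–8 weeks old, received a single dose of 10 mg/kg p.o. or 2 mg/kg i.v. The vehicle was 5% DMSO, 10% Solutol and 85% saline at pH 7. Blood was taken by cardiac puncture at 0.083–24 h (p.o.) or 0.25–24 h (i.v.), and plasma was measured by LC-MS/MS. Values are mean ± SD, n = 3.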

[3] = molecular target: T1, NAD-dependent protein deacylase sirtuin-6; assay: Binding affinity to N-terminal his-tagged human SIRT6 expressed in Escherichia coli M15 [pREP4] assessed as change in melting temperature at 20 uM by SYPRO orange dye based DSF assay
[4] = AUC (0 to t) in Sprague-Dawley rat at 10 mg/kg, po after 0.083 to 24 hrs by LC-MS/MS analysis; format: ADME, organism-based; details: in vivo
Procedure, shortened: (§2)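 Male Sprague-Dawley rats, 6-8 weeks old. Dosing solution of 10 (PO) or 2 (IV) mg/mL in 5% DMSO, 10% Solutol and 85% saline, pH 7. Blood taken by cardiac puncture at 0.083–24 h (PO) or 0.25–24 h (IV). Plasma levels measured by LC-MS/MS. Values are mean ± SD, n = 3.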

NCI-H526 = assay: Antiproliferative activity against human NCI-H526 cells assessed as reduction in cell viability incubated for 72 hrs by MTT assay; format: functional, cell-based
NCI-H446 = assay: Antiproliferative activity against human NCI-H446 cells assessed as reduction in cell viability incubated for 72 hrs by MTT assay; format: functional, cell-based
[5] = molecular target: NAD-dependent protein deacylase sirtuin-5, mitochondrial (Homo sapiens, UniProt Q9NXA8); assay: Inhibition of SIRT5 (unknown origin) by FDL assay
Procedure, shortened: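 SIRT3 and SIRT5 tested by an outsourced FDL fluorogenic deacetylase assay, each from a different contract provider. The IC50 was determined for each enzyme, with concentrations going up to 200 μM.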

[6] = molecular target: Protein deacetylase HDAC6 (Homo sapiens, UniProt Q9UBN7); assay: Inhibition of HDAC6 (unknown origin) by FDL assay
Procedure, shortened: (§3)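 Selectivity testing by FDL assay at concentrations up to 200 µM. SIRT1-2 assays run by an outside contract provider. Values reported as IC50.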

BXPC-3 = assay: Induction of cell cycle arrest in human BxPC3 cells assessed as increase in accumulation at G2 phase incubated for 48 hrs by propidium iodide staining based flow cytometry; format: functional
Procedure, shortened: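 PANC-1 and BXPC-3 cells in 6-well plates treated with a concentration series for 48 h. Stained with 50 µg/mL propidium iodide for 30 min in the dark. DNA content analysed by flow cytometry for cell-cycle phase distribution.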

[7] = molecular target: T1, NAD-dependent protein deacylase sirtuin-6; assay: Binding affinity to SIRT6 in human PANC1 cells assessed as protection of SIRT6 protein from temperature-dependent degradation at 25 uM incubated for 72 hrs by CETSA; format: cell-based; details: PANC-1
Procedure, shortened: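 Cells treated with compound (25 μM) or DMSO for 72 h, washed, resuspended in PBS with protease inhibitor cocktail, split into aliquots heated 3 min at a temperature gradient. Lysed by three freeze–thaw cycles, centrifuged at 4 °C for 15 min; soluble SIRT6 in supernatant detected by western blot. Triplicate.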

[8] = molecular target: T1, NAD-dependent protein deacylase sirtuin-6; assay: […] in human PANC1 cells assessed as reduction in IGF2BP3 expression levels at 25 uM incubated for 72 hrs by Western blot analysis; format: cell-based; details: PANC-1
Procedure, shortened: (§4)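 Cells incubated 72 h with various compound concentrations; whole-cell RIPA lysates with protease inhibitors, BCA-normalised, separated on 12% SDS-PAGE, transferred to PVDF, blocked in 5% milk or BSA. Probed 10 h at 4 °C with antibodies to SIRT6, acetyl-H3K9/K18/K56, total H3, Lin28b, Myc, IGF2BP3, β-actin; HRP secondary, chemiluminescent detection.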

[9] = Volume of distribution at steady state in Sprague-Dawley rat at 2 mg/kg, iv after 0.25 to 24 hrs by LC-MS/MS analysis; format: ADME, organism-based; details: in vivo; procedure, shortened: as §1
[10] = molecular target: T1, NAD-dependent protein deacylase sirtuin-6; assay: […] in human PANC1 cells assessed as reduction in Lin28b expression levels at 25 uM incubated for 72 hrs by Western blot analysis; format: cell-based; details: PANC-1; procedure, shortened: as §4
Histone deacetylase 2 = Histone deacetylase 2 (Homo sapiens, UniProt Q92769); assay: Inhibition of HDAC2 (unknown origin) by FDL assay; procedure, shortened: as §3
[11] = AUC (0 to infinity) in Sprague-Dawley rat at 10 mg/kg, po after 0.083 to 24 hrs by LC-MS/MS analysis; format: ADME, organism-based; parameters: dose 10 mg/kg, time infinity, route oral; details: in vivo; procedure, shortened: as §2
[12] = Half life in Sprague-Dawley rat at 2 mg/kg, iv after 0.25 to 24 hrs by LC-MS/MS analysis; format: ADME, organism-based; details: in vivo; procedure, shortened: as §2
Histone deacetylase 1 = Histone deacetylase 1 (Homo sapiens, UniProt Q13547); assay: Inhibition of HDAC1 (unknown origin) by FDL assay; procedure, shortened: as §3
Histone deacetylase 11 = Histone deacetylase 11 (Homo sapiens, UniProt Q96DB2); assay: Inhibition of HDAC11 (unknown origin) by FDL assay; procedure, shortened: as §3
[13] = molecular target: T1, NAD-dependent protein deacylase sirtuin-6; assay: Activation of N-terminal his-tagged human SIRT6 expressed in Escherichia coli M15 [pREP4] assessed as increase in deacetylation activity incubated for 2 hrs using Ac-RYQK(Ac)-AMC substrate by FDL assay relative to control
[14] = molecular target: T1, NAD-dependent protein deacylase sirtuin-6; assay: […] in human BxPC3 cells assessed as reduction in H3K18ac levels incubated for 72 hrs by Western blot analysis; format: cell-based; details: BXPC-3; procedure, shortened: as §4
MIA PaCa-2 [15] = assay: Inhibition of colony formation in human MIAPaCa2 cells incubated for 9 to 18 days by crystal violet staining based assay; format: functional, cell-based
Procedure, shortened: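 Cells are seeded per well at the line-specific density: BXPC-3 750, PANC-1 500, AsPC-1 2200, MIAPaCa-2 500. Compound at several concentrations is added after 24 h. Incubation runs 9–18 days (BXPC-3 18 days, PANC-1 14 days). Cells are then fixed with 4% paraformaldehyde and stained with crystal violet, and colonies of more than 50 cells are counted.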

MIA PaCa-2 [16] = assay: Antiproliferative activity against human MIAPaCa2 cells assessed as reduction in cell viability incubated for 72 hrs by MTT assay; format: functional, cell-based
Procedure, shortened: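 PDAC cells grown in DMEM or RPMI1640 with 10% FBS and penicillin/streptomycin at 37 °C, 5% CO2. Plated in triplicate, then treated with a concentration series for 72 h. Viability read by MTT. IC50 calculated from dose-response curves.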

PANC-1 = assay: Induction of apoptosis in human PANC1 cells incubated for 48 hrs by propidium iodide and Annexin V-FITC staining based flow cytometry; format: functional, cell-based
Procedure, shortened: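 PANC-1 and BXPC-3 cells seeded in 6-well plates and treated with a concentration series for 48 h. Stained with Annexin V-FITC and propidium iodide for 10 min in the dark. Annexin V+ populations measured by flow cytometry.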

T1 sequence (Q8N6T7 whole entry): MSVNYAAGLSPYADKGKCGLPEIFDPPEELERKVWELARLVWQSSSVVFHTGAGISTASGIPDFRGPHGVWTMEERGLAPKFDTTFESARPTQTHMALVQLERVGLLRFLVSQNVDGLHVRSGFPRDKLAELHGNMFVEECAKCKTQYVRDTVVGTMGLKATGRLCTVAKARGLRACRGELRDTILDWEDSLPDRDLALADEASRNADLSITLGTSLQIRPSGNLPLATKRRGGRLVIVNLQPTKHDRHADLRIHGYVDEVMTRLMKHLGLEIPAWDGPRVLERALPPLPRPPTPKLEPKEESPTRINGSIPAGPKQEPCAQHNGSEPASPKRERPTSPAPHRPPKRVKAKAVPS
Histone deacetylase 11, sequence (Q96DB2 whole entry): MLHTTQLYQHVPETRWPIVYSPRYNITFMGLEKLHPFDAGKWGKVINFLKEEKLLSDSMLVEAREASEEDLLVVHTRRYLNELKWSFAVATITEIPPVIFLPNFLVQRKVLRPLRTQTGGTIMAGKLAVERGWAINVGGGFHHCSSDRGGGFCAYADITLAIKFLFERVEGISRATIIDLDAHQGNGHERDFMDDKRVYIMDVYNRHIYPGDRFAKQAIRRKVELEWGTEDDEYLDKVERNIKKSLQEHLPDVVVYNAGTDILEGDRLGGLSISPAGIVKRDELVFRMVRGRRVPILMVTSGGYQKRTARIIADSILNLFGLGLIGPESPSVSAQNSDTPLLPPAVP
Protein deacetylase HDAC6, sequence (Q9UBN7 whole entry): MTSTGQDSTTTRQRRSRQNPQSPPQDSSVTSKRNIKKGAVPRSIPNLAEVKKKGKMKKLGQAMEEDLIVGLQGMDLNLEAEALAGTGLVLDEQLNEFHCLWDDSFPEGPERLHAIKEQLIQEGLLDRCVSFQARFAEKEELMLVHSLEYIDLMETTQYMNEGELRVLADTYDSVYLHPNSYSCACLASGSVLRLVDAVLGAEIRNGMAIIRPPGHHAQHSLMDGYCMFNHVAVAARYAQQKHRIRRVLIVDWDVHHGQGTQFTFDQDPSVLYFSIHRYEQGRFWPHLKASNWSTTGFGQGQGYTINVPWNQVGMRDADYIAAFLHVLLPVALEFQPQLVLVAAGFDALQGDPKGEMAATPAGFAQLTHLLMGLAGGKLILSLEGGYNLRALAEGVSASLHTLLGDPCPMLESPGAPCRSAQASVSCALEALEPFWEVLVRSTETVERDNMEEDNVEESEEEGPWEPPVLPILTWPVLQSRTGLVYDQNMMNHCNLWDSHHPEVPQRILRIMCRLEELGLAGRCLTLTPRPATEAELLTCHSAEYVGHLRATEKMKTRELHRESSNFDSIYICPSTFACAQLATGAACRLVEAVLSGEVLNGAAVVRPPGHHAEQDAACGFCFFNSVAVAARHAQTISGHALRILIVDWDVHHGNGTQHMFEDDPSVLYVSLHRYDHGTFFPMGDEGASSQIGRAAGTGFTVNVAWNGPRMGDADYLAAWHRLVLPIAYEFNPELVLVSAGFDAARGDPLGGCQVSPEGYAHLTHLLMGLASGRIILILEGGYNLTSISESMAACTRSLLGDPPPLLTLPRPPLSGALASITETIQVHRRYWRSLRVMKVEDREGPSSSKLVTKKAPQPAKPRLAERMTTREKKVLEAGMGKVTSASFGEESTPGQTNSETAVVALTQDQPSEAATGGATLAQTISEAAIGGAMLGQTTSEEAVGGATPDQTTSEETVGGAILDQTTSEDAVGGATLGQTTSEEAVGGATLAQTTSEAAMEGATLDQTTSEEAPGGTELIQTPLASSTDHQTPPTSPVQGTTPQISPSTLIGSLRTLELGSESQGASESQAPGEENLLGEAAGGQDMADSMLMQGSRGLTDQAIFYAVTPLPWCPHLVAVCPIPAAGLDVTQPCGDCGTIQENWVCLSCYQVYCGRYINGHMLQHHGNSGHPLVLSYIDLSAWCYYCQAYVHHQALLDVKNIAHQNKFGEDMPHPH
Histone deacetylase 2, sequence (Q92769 whole entry): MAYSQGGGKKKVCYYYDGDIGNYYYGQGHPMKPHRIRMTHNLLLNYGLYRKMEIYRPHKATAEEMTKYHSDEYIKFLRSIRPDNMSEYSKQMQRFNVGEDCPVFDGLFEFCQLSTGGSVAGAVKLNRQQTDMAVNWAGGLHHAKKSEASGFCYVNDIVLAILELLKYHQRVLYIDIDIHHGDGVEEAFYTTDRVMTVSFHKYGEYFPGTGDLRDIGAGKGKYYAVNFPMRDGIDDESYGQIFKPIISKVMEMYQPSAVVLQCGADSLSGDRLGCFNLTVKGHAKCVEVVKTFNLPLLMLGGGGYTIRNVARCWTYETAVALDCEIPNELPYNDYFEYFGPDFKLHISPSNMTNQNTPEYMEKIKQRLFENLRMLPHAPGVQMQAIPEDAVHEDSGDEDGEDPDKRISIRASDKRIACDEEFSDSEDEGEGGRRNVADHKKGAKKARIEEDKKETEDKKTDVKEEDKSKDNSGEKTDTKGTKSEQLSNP
Histone deacetylase 1, sequence (Q13547 whole entry): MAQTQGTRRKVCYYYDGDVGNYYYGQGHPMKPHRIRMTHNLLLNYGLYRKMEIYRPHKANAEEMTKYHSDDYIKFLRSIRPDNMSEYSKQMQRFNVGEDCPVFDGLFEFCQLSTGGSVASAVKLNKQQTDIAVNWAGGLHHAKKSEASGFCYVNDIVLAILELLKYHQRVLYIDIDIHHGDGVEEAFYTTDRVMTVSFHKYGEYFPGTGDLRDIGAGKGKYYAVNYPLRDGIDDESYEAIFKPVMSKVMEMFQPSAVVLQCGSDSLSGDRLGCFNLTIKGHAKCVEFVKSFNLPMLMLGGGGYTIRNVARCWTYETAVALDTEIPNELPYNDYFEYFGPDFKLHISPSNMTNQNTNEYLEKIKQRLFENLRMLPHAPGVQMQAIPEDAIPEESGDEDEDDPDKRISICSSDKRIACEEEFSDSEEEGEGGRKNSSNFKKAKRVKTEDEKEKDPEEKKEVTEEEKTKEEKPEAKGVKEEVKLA
NAD-dependent protein deacylase sirtuin-5, mitochondrial, sequence (Q9NXA8 whole entry): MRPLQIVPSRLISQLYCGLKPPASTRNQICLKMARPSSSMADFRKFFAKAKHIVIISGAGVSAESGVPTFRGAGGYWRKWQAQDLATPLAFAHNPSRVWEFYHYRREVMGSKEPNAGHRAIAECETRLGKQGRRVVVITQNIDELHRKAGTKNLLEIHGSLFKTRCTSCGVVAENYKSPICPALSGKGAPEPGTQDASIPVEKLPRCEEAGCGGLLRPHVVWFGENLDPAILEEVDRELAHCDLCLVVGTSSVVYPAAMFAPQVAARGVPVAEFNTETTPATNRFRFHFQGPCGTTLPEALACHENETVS

O=C(NC(c1ccccc1)c1ccccc1)c1cc(-c2cc3ccccc3o2)nc2ccccc12
Kd [1]: 5.52 µM
Tmax [2]: 2 h
ΔTm [3]: 1.01 °C
AUCt [4]: 704.67 ng·mL·h
Activity (NCI-H526): Active
Activity (NCI-H446): Active
IC50 [5]: > 200 µM
IC50 [6]: > 200 µM
Activity (BXPC-3): Dose-dependent effect
Activity [7]: Active
inhibition [8]: Active
Vdss [9]: 1112.8 L/kg
inhibition [10]: Active
IC50 (Histone deacetylase 2): > 200 µM
AUC [11]: 755.57 ng·mL·h
t1/2 [12]: 9.06 h
IC50 (Histone deacetylase 1): > 200 µM
IC50 (Histone deacetylase 11): > 200 µM
EC1.5 [13]: 0.58 µM
EC50 [13]: 5.35 µM
inhibition [14]: Dose-dependent effect
inhibition (MIA PaCa-2 [15]): Dose-dependent effect
Activity (MIA PaCa-2 [16]): Dose-dependent effect
IC50 (MIA PaCa-2 [16]; MIA PaCa-2, 72 h): 7.1 µM
Activity (PANC-1): Dose-dependent effect
